Measurements as given in paper PMC9420810 (Nature microbiology, 2022).

How the values were obtained:
[1] = read-out: KD of haem binding; cited from earlier work
[2] = system: iron uptake genes (hmuP) and rirA in S. meliloti; assay: qRT-PCR of iron-related genes; type: cell-based, Sinorhizobium meliloti
Summary of the method: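 Cells are grown in LB to OD600 0.2, pelleted and resuspended for 1 h in minimal medium with or without FeSO₄, then exposed to peptide for 30 min. Transcript levels are measured by qRT-PCR and expressed as starting quantities normalised to the reference gene SMc00128.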

Cytochrome c = assay: UV-Vis test of haem sequestration from Cytochrome c; type: binding; conditions: excess NCR247 added to Cytochrome c, UV-Vis spectrum
Aβ (1-42)-haem complex = assay: Peroxidase assay; type: biochemical, human; conditions: equimolar addition of NCR247, TMB substrate, 370 nm and 652 nm
Summary of the method: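 Haem complex, with or without equimolar peptide, is added to TMB substrate solution (TMB:peroxide 1:1) in 96-well plates. Reaction progress is followed in a plate reader by absorbance at 370 and 652 nm. Values are the mean of three independent replicates ± s.d.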

S. meliloti [3] = assay: Radioactive 55Fe uptake assay; type: cell-based, Sinorhizobium meliloti
Summary of the method: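 Cells are grown in LB to OD600 0.2, pelleted and held 1 h in minimal medium with 5 μM FeSO₄. Then 2 μM peptide and 100 μM sodium ascorbate are added for 30 min. At time 0, 1 μM ⁵⁵FeCl₃ with ascorbate is added. Timed 1 ml samples are quenched in ice-cold buffer (0.1 M Tris, 1 mM ascorbate, 100 μM FeSO₄, pH 6.0) and vacuum-filtered on 0.45 μm filters. Filters are scintillation-counted, and counts are normalised to protein.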

[4] = UV-Vis spectroscopy of haem binding to synthesized peptide; conditions: haem reduced by excess sodium dithionite, anaerobic chamber
Summary of the method: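 Hemin is dissolved in 0.1 M NaOH and used within 30 min. Its stock concentration is set by pyridine hemochrome absorbance at 557 nm (ε 34.7 mM⁻¹ cm⁻¹). Peptide and haem are mixed in water (pH 7.4) in 96-well plates. After shaking at 100 rpm for 15 s, spectra are recorded from 300 to 700 nm in 5 nm steps on a plate reader.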

S. meliloti [5] = assay: ICP-MS total iron content of cells; type: cell-based, Sinorhizobium meliloti; conditions: 2 μM NCR247, ICP-MS, normalized to protein
Summary of the method: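 Equal numbers of cells are pelleted for ICP-MS metal analysis. Protein is measured from the same number of cells, and metal content is normalised to protein.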

S. meliloti [6] = assay: Growth curve in minimal medium; type: cell-based, Sinorhizobium meliloti; conditions: 2 μM NCR247, OD 600 nm, 30° C
Summary of the method: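 Strain RM1021 or its mutants are first grown in LBMC (LB with 2.5 mM CaCl₂ and 2.5 mM MgSO₄, 200 μg/ml streptomycin, 30°C). Overnight cultures are washed and subcultured 1:100 into minimal medium, either iron-free or with the stated iron, Mn or Zn supplement. Cultures shake continuously at 150 rpm and 30°C in a plate reader, with OD600 read every 60 min.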

[7] = system: Porphyromonas gingivalis 2561; assay: Cell viability assay, P. gingivalis; type: cell-based
[8] = system: S. meliloti bacteroids isolated from M. truncatula nodules; assay: 55Fe uptake by isolated bacteroids; type: cell-based, Sinorhizobium meliloti; conditions: bacteroids from nodules of plants inoculated with wild type S. meliloti, NCR247 treated

Row | Substance | Kd [1] | rirA transcription ([2]; wild type S. meliloti, 2 μM NCR247 for 30 mins) | transcript levels of iron uptake genes ([2]; wild type S. meliloti, iron-replete medium, NCR247 treatment 30 mins) | expression of hmuP in ΔbacA strain ([2]; ΔbacA S. meliloti, 2 μM NCR247 for 30 mins) | sequestration of cytochrome haem (Cytochrome c) | peroxidase activity of Aβ (1-42)-haem complex (Aβ (1-42)-haem complex) | import of 55Fe (S. meliloti [3]; wild type S. meliloti, medium with sufficient iron (5 μM FeSO4), 2 μM NCR247, mean of three biological replicates) | uptake of 55Fe in irr deletion mutant compared to wild type (S. meliloti [3]; Δirr S. meliloti, NCR247 treated) | binding of Fe(II) ferrous haem [4] | total iron content of the cells (S. meliloti [5]) | growth rate of S. meliloti (S. meliloti [6]) | growth / viable cell number of Porphyromonas gingivalis [7] | uptake of Fe55 by bacteroids compared with untreated [8]
1 | Aβ(1-42): human Aβ(1-42) amyloid peptide [reference compound] | 0.14 µM |  |  |  |  |  |  |  |  |  |  |  | 
2 | RNGCIVDPRCPYQQCRRPLYCRRR [NCR247] |  | reduced | increase in transcript levels of iron uptake genes | very little change in expression of hmuP | cannot sequester cytochrome haem | quenches its peroxidase activity | markedly increased | diminished | binds | elevated total iron content | reduction in growth rate | can prevent the growth | increase uptake of Fe^55
3 | serum albumin | 40 µM |  |  |  |  |  |  |  |  |  |  |  | 
